# Measurements from different studies.
# Compare with care: the assays were run in different laboratories.
# Matrix: plasma
SMILES,system,setting,half-life [h]
C[C@H]1CN(CC2CCN(c3ccc(C4CCC(=O)NC4=O)cc3F)CC2)CC[C@H]1NS(=O)(=O)c1ccc(Nc2ncc(C(F)(F)F)c(N3CCC[C@](C)(O)C3)n2)c(F)c1 (some centres unmarked),rat,"intravenous, 2 mg/kg",4.6
[2H]C([2H])([2H])NC(=O)c1cc(Oc2ccc(NC(=O)Nc3ccc(Cl)c(C(F)(F)F)c3)cc2)ccn1,rat,"oral, 40 mg/kg, single dose",23.2
COCC(=O)N1CCC[C@H](C(=O)NCc2nc(-c3ccc(C#N)cc3)cs2)C1,male Sprague-Dawley rat,"oral, 3 mg/kg",2.4
COc1cc(-c2cc(C(C)=O)n3ccccc23)c(OC)cc1Cn1ccnc1,male Sprague-Dawley rat,"intravenous, 5 mg/kg",0.75
C=CC(=O)N1CCC([C@@H]2CCNc3c(C(N)=O)c(-c4ccc(Oc5ccccc5)cc4)nn32)CC1,Sprague-Dawley rat,"oral, 16 mg/kg",2.24
Cc1cc(S(=O)(=O)NC2CC(N3CCN(CC4CCN(c5cccc6c5n(C)c(=O)n6C5CCC(=O)NC5=O)CC4)CC3)C2)ccc1Nc1ncc(C(F)(F)F)c(N2CCC[C@](C)(O)C2)n1 (some centres unmarked),rat,"intravenous, 2 mg/kg",5.1
COc1cc(C2C3=C(COC3=O)N(CCO)c3cc4c(cc32)CCC4)cc(OC)c1OC (centres unmarked),female Sprague-Dawley rat,"intraperitoneal, 50 mg/kg",8.61
CC(=O)O[C@@H]1CC[C@@]2(C)[C@@H](CC[C@]3(C)[C@@H]2C(=O)C=C2[C@@H]4[C@@H](C)[C@H](C)CC[C@]4(C)CC[C@]23C)[C@@]1(C)C(=O)O,female Wistar rat,"oral, 1 mg/kg, single dose",9.9
CC(=O)c1c(C)c2cnc(Nc3ccc(N4CCNCC4)cn3)nc2n(C2CCCC2)c1=O,male Sprague-Dawley rat,"intravenous, 5 mg/kg",2.1
CONC(=O)c1cccc2c1cc(C)n2-c1nc2c(c(NCc3ccccc3)n1)CCCN2,male Sprague-Dawley rat,"oral, 10 mg/kg, single dose",1.15
Cc1cc(S(=O)(=O)N[C@]2(C)C[C@H](N3CCN(CC4CCN(c5ccc6c(c5F)n(C)c(=O)n6C5CCC(=O)NC5=O)CC4)CC3)C2)ccc1Nc1ncc(C(F)(F)F)c(N2CCC[C@](C)(O)C2)n1 (some centres unmarked),rat,"intravenous, 2 mg/kg",4.1
C[C@@]12C[C@@]3(O)O[C@@H](O1)[C@]1(COC(=O)c4ccccc4)[C@H]3C[C@@]12O[C@@H]1O[C@H](CO)[C@@H](O)[C@H](O)[C@H]1O,male Sprague-Dawley rat,"oral, 80 mg/kg",11.4
C[C@]1(O)CCCN(c2nc(Nc3ccc(S(=O)(=O)N[C@@H]4CCN(CC5CCN(c6ccc(C7CCC(=O)NC7=O)cc6F)CC5)C[C@H]4F)cc3F)ncc2C(F)(F)F)C1 (some centres unmarked),rat,"intravenous, 2 mg/kg",5.1
COCC(=O)N1CCC[C@H](C(=O)NCc2nc(-c3ccccc3)cs2)C1,male Sprague-Dawley rat,"intravenous, 1 mg/kg",6
